Data reported in ChEMBL document CHEMBL2062435, “Synthesis and in vitro antibacterial activity of gemifloxacin derivatives containing a substituted benzyloxime moiety” (2012).

Test system: Staphylococcus epidermidis
Assay: Antimicrobial activity against extended spectrum beta-lactamases-producing methicillin-sensitive Staphylococcus epidermidis 10-11 after 18-24 hrs by two-fold serial dilution method
Type: functional
How it was run: (§1)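 Agar-medium twofold serial dilution against Gram-positive and Gram-negative strains; MIC taken as the lowest compound concentration giving complete inhibition of bacterial growth after incubation at 35 °C for 18-24 h.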

Question: With `COc1cc(CO/N=C2\CN(c3nc4c(cc3F)c(=O)c(C(=O)O)cn4C3CC3)CC2CN)ccc1OCc1ccccc1.CS(=O)(=O)O` (racemic) as the molecule, how does the MIC read?
Answer: 8 µg/mL

Test system: Pseudomonas aeruginosa
Assay: Antimicrobial activity against Pseudomonas aeruginosa 10-12 after 18-24 hrs by two-fold serial dilution method
Type: functional
How it was run: as §1

Question: `COc1cc(CO/N=C2\CN(c3nc4c(cc3F)c(=O)c(C(=O)O)cn4C3CC3)CC2CN)ccc1OCc1ccccc1.CS(=O)(=O)O` (racemic) was tested. Which MIC did it give?
Answer: < 0.008 µg/mL

Test system: Enterococcus faecalis
Assay: Antimicrobial activity against Enterococcus faecalis 10-5 after 18-24 hrs by two-fold serial dilution method
Type: functional
How it was run: as §1

Question: With `COc1cc(CO/N=C2\CN(c3nc4c(cc3F)c(=O)c(C(=O)O)cn4C3CC3)CC2CN)ccc1OCc1ccccc1.CS(=O)(=O)O` (racemic) as the molecule, how does the MIC read?
Answer: 4 µg/mL

Test system: Enterococcus faecalis
Assay: Antimicrobial activity against Enterococcus faecalis 10-6 after 18-24 hrs by two-fold serial dilution method
Type: functional
How it was run: as §1

Question: Which MIC does the source give for `COc1cc(CO/N=C2\CN(c3nc4c(cc3F)c(=O)c(C(=O)O)cn4C3CC3)CC2CN)ccc1OCc1ccccc1.CS(=O)(=O)O` (racemic) here?
Answer: 8 µg/mL

Test system: Staphylococcus aureus
Assay: Antimicrobial activity against extended spectrum beta-lactamases-producing methicillin-resistant Staphylococcus aureus 10-15 after 18-24 hrs by two-fold serial dilution method
Type: functional
How it was run: (§2)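 Agar twofold serial dilution MIC against clinical isolates. MIC was taken as the lowest concentration giving complete inhibition of bacterial growth after incubation at 35 °C for 18-24 h.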

Question: `COc1cc(CO/N=C2\CN(c3nc4c(cc3F)c(=O)c(C(=O)O)cn4C3CC3)CC2CN)ccc1OCc1ccccc1.CS(=O)(=O)O` (racemic) was tested. Which MIC did it give?
Answer: 0.5 µg/mL

Test system: Pseudomonas aeruginosa
Assay: Antimicrobial activity against extended spectrum beta-lactamases-producing Pseudomonas aeruginosa 10-9 after 18-24 hrs by two-fold serial dilution method
Type: functional
How it was run: as §1

Question: Which MIC does the source give for `COc1cc(CO/N=C2\CN(c3nc4c(cc3F)c(=O)c(C(=O)O)cn4C3CC3)CC2CN)ccc1OCc1ccccc1.CS(=O)(=O)O` (racemic) here?
Answer: 16 µg/mL

Test system: Staphylococcus epidermidis
Assay: Antimicrobial activity against extended spectrum beta-lactamases-producing methicillin-resistant Staphylococcus epidermidis 10-13 after 18-24 hrs by two-fold serial dilution method
Type: functional
How it was run: as §2

Question: For `COc1cc(CO/N=C2\CN(c3nc4c(cc3F)c(=O)c(C(=O)O)cn4C3CC3)CC2CN)ccc1OCc1ccccc1.CS(=O)(=O)O` (racemic), which MIC is on record?
Answer: 1 µg/mL

Test system: Pseudomonas aeruginosa
Assay: Antimicrobial activity against extended spectrum beta-lactamases-producing Pseudomonas aeruginosa 10-18 after 18-24 hrs by two-fold serial dilution method
Type: functional
How it was run: as §1

Question: With `COc1cc(CO/N=C2\CN(c3nc4c(cc3F)c(=O)c(C(=O)O)cn4C3CC3)CC2CN)ccc1OCc1ccccc1.CS(=O)(=O)O` (racemic) as the molecule, how does the MIC read?
Answer: 16 µg/mL

Test system: Klebsiella pneumoniae
Assay: Antimicrobial activity against extended spectrum beta-lactamases-producing Klebsiella pneumoniae 10-1 after 18-24 hrs by two-fold serial dilution method
Type: functional
How it was run: as §1

Question: `COc1cc(CO/N=C2\CN(c3nc4c(cc3F)c(=O)c(C(=O)O)cn4C3CC3)CC2CN)ccc1OCc1ccccc1.CS(=O)(=O)O` (racemic) was tested. Which MIC did it give?
Answer: > 128 µg/mL

Test system: Pseudomonas aeruginosa
Assay: Antimicrobial activity against extended spectrum beta-lactamases-producing Pseudomonas aeruginosa 10-5 after 18-24 hrs by two-fold serial dilution method
Type: functional
How it was run: as §1

Question: With `COc1cc(CO/N=C2\CN(c3nc4c(cc3F)c(=O)c(C(=O)O)cn4C3CC3)CC2CN)ccc1OCc1ccccc1.CS(=O)(=O)O` (racemic) as the molecule, how does the MIC read?
Answer: 16 µg/mL

Test system: Escherichia coli
Assay: Antimicrobial activity against extended spectrum beta-lactamases-producing Escherichia coli 10-2 after 18-24 hrs by two-fold serial dilution method
Type: functional
How it was run: as §1

Question: How did the MIC turn out when `COc1cc(CO/N=C2\CN(c3nc4c(cc3F)c(=O)c(C(=O)O)cn4C3CC3)CC2CN)ccc1OCc1ccccc1.CS(=O)(=O)O` (racemic) was run?
Answer: > 128 µg/mL

Test system: Escherichia coli
Assay: Antimicrobial activity against extended spectrum beta-lactamases-producing Escherichia coli 10-3 after 18-24 hrs by two-fold serial dilution method
Type: functional
How it was run: as §1

Question: `COc1cc(CO/N=C2\CN(c3nc4c(cc3F)c(=O)c(C(=O)O)cn4C3CC3)CC2CN)ccc1OCc1ccccc1.CS(=O)(=O)O` (racemic) was tested. Which MIC did it give?
Answer: > 128 µg/mL

Test system: Klebsiella pneumoniae
Assay: Antimicrobial activity against Klebsiella pneumoniae 10-4 after 18-24 hrs by two-fold serial dilution method
Type: functional
How it was run: as §1

Question: `COc1cc(CO/N=C2\CN(c3nc4c(cc3F)c(=O)c(C(=O)O)cn4C3CC3)CC2CN)ccc1OCc1ccccc1.CS(=O)(=O)O` (racemic) was tested. Which MIC did it give?
Answer: > 128 µg/mL

Test system: Escherichia coli
Assay: Antimicrobial activity against extended spectrum beta-lactamases-producing Escherichia coli 10-4 after 18-24 hrs by two-fold serial dilution method
Type: functional
How it was run: as §1

Question: For `COc1cc(CO/N=C2\CN(c3nc4c(cc3F)c(=O)c(C(=O)O)cn4C3CC3)CC2CN)ccc1OCc1ccccc1.CS(=O)(=O)O` (racemic), which MIC is on record?
Answer: 32 µg/mL

Test system: Staphylococcus aureus
Assay: Antimicrobial activity against extended spectrum beta-lactamases-producing methicillin-sensitive Staphylococcus aureus 10-13 after 18-24 hrs by two-fold serial dilution method
Type: functional
How it was run: as §1

Question: How did the MIC turn out when `COc1cc(CO/N=C2\CN(c3nc4c(cc3F)c(=O)c(C(=O)O)cn4C3CC3)CC2CN)ccc1OCc1ccccc1.CS(=O)(=O)O` (racemic) was run?
Answer: 4 µg/mL

Test system: Enterococcus faecium
Assay: Antimicrobial activity against Enterococcus faecium 10-9 after 18-24 hrs by two-fold serial dilution method
Type: functional
How it was run: as §1

Question: `COc1cc(CO/N=C2\CN(c3nc4c(cc3F)c(=O)c(C(=O)O)cn4C3CC3)CC2CN)ccc1OCc1ccccc1.CS(=O)(=O)O` (racemic) was tested. Which MIC did it give?
Answer: 16 µg/mL

Test system: Staphylococcus aureus
Assay: Antimicrobial activity against extended spectrum beta-lactamases-producing methicillin-sensitive Staphylococcus aureus 10-14 after 18-24 hrs by two-fold serial dilution method
Type: functional
How it was run: as §1

Question: `COc1cc(CO/N=C2\CN(c3nc4c(cc3F)c(=O)c(C(=O)O)cn4C3CC3)CC2CN)ccc1OCc1ccccc1.CS(=O)(=O)O` (racemic) was tested. Which MIC did it give?
Answer: < 0.008 µg/mL

Test system: Staphylococcus aureus
Assay: Antimicrobial activity against Staphylococcus aureus ATCC […] after 18-24 hrs by two-fold serial dilution method
Type: functional
How it was run: as §1

Question: `COc1cc(CO/N=C2\CN(c3nc4c(cc3F)c(=O)c(C(=O)O)cn4C3CC3)CC2CN)ccc1OCc1ccccc1.CS(=O)(=O)O` (racemic) was tested. Which MIC did it give?
Answer: < 0.008 µg/mL
